Measurements from paper PMC11696753 (ACS Omega, 2024).
Numbering of substitutions follows the chain as printed. Blank lines part the entries; values can stand above or below the compound they belong to.

Columns and labels:
SW480 cell line = assay: MTT antiproliferative assay, SW480 cell line; type: cell-based, human; conditions: for inhibition of SW480 cells compared with the CVB-D group: 10 μM, CVB-D 12 μM
Outline: (§1)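 MTT assay. Cells were grown in DMEM with 10% FBS and 1% penicillin/streptomycin at 37 °C, 5% CO2, then seeded at 5 × 10^3 to 6 × 10^3 cells/mL in 96-well plates. Screening was at 10 μM, with CVB-D (12 μM) as positive control and curcumin as comparator. The dose range was 0–8 μM in 1 μM steps. Solvent-only wells served as controls. Read-out was absorbance of DMSO-dissolved formazan. Data are mean ± SD, n ≥ 3.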

CT26 cell line = assay: MTT antiproliferative assay, CT26 cell line; type: cell-based, mouse
Outline: as §1

PI3K and Akt proteins = assay: Western blot, PI3K-Akt pathway in TAMs; type: cell-based
Outline: (§2)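 Western blot in tumour–macrophage cocultures: SW480 with THP-1 (human) and CT26 with RAW264.7 (mouse). Coculture drives the macrophages toward a cancer-promoting phenotype, after which test compound is applied. Protein was quantified by BCA, separated by SDS-PAGE, transferred to PVDF and detected with peroxidase labeling. Comparisons were against both the control and the untreated coculture. Data are mean ± SD, n ≥ 3.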

p27 [1] = assay: Western blot, p27 expression in CT26 cells; type: cell-based, mouse; conditions: CT26, 8 μM vs control
Outline: (§3)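 Western blot. SW480 or CT26 cells were seeded at 3 × 10^5 to 5 × 10^5/mL, allowed to adhere, then exposed to 0 (control) or 8 μM test compound for 24 h. Lysate protein was quantified by BCA and equalised, boiled, separated by SDS-PAGE, transferred to PVDF and detected with peroxidase labeling. Data are mean ± SD, at least three independent replicates, analysed by one-way ANOVA or t test.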

PI3K [2] = assay: Western blot, PI3K expression in SW480 cells; type: cell-based, human; conditions: SW480, 8 μM
Outline: as §3

NCM460 cell line = assay: MTT cytotoxicity, normal colon epithelial cell line NCM460; type: cell-based, human
Outline: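 MTT viability in NCM460 normal human colon epithelial cells. Test compound and curcumin were each tested at 0, 5, 10, 20, 40 and 80 μM, diluted in medium from a 10 mmol/L DMSO stock, against a solvent control. Formazan was dissolved in DMSO and absorbance read. Toxicity was graded by USP classification. Data are mean ± SD, at least three independent replicates.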

Akt [3] = assay: Western blot, Akt expression in SW480 cells; type: cell-based, human; conditions: SW480, 8 μM
Outline: as §3

CDK1 [4] = molecular target: CDK1 (Mus musculus, UniProt P11440); assay: Western blot, CDK1 expression in CT26 cells; type: cell-based; conditions: CT26, 8 μM
Chain of CDK1 (Mus musculus, UniProt P11440) (P11440 whole entry): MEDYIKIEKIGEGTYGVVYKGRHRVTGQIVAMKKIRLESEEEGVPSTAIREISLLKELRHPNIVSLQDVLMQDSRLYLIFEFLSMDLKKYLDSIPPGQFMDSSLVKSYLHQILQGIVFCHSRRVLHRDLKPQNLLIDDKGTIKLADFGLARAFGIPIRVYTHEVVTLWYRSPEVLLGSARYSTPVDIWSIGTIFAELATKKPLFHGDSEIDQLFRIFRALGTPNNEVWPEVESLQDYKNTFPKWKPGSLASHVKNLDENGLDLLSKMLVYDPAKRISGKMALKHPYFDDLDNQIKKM
Outline: as §3

Akt [5] = assay: Western blot, Akt expression in CT26 cells; type: cell-based, mouse; conditions: CT26, 8 μM
Outline: as §3

Cyclin-D1 [6] = assay: Western blot, Cyclin-D1 expression in SW480 cells; type: cell-based, human; conditions: SW480, 8 μM
Outline: as §3

[7] = system: cytokines (TGF-β, IL-10, and Arg-1); assay: Western blot, cytokine expression in the TME; type: cell-based; conditions: vs coculture
Outline: as §2

[8] = system: chemokine receptors, CC and CXC chemokine subfamilies; assay: Chemokine mRNA levels in human and mouse TME; type: cell-based; conditions: human and mouse TME cocultures
Outline: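 Human system: SW480 cells cocultured with THP-1 cells. Mouse system: CT26 cells cocultured with RAW264.7 cells. Coculture induces the macrophages to differentiate into cancer-promoting cells, which are then treated with test compound. Chemokine receptor and CC/CXC chemokine mRNA levels were measured and compared with the control group. Data are mean ± SD from at least three independent replicates.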

CDK1 [9] = molecular target: CDK1 (Homo sapiens, UniProt P06493); assay: Western blot, CDK1 expression in SW480 cells; type: cell-based; conditions: SW480, 8 μM
Chain of CDK1 (Homo sapiens, UniProt P06493) (P06493 whole entry): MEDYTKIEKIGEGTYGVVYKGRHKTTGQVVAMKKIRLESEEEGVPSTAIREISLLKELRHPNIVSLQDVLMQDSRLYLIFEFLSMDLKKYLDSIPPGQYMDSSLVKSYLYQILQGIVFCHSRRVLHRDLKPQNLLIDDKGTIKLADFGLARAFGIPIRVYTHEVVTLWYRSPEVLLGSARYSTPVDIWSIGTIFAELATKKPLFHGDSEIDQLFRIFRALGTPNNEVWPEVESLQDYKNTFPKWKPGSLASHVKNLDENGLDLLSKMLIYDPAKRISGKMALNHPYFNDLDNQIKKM
Outline: as §3

SHP-2 [10] = molecular target: T1, SHP-2 (Homo sapiens, UniProt Q06124); assay: Western blot, SHP-2 in human TME; type: cell-based; conditions: SW480 cocultured with THP-1
T1 sequence (Q06124 1-593): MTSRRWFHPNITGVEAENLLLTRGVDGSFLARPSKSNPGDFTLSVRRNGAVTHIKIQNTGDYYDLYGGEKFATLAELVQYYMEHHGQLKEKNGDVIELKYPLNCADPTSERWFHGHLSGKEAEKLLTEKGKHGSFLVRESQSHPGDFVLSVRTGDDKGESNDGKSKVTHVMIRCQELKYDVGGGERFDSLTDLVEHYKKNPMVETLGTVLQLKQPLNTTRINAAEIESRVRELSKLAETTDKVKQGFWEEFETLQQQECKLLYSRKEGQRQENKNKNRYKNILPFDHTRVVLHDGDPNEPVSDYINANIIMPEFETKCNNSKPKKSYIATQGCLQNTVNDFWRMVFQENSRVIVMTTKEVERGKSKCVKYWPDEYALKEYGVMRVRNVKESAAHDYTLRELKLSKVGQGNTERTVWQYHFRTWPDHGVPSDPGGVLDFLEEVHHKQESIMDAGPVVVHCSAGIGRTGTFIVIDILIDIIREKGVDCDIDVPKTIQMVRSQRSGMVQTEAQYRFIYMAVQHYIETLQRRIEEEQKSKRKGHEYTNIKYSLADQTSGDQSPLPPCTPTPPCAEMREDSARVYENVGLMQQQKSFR
Outline: as §2

Cyclin-D1 [11] = assay: Western blot, Cyclin-D1 expression in CT26 cells; type: cell-based, mouse; conditions: CT26, 8 μM
Outline: as §3

RAW264.7 cell line = assay: MTT cytotoxicity, RAW264.7 cell line; type: cell-based, mouse; conditions: 0 to 8 μM, all concentrations
Outline: (§4)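 Viability of THP-1 (human monocytic) and RAW264.7 (mouse macrophage) cells was measured by MTT. Cells were grown in DMEM with 10% FBS at 37 °C, 5% CO2, then seeded at 5 × 10^3 to 6 × 10^3 cells/mL. Test compound was given at 0–8 μM alongside an equal-volume solvent control. Read-out was absorbance after DMSO solubilisation of formazan. Data are mean ± SD from at least three independent experiments.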

Parkin [12] = assay: Western blot, Parkin expression in CT26 cells; type: cell-based, mouse; conditions: CT26, 8 μM vs control
Outline: as §3

RKO cell line = assay: MTT antiproliferative assay, RKO cell line; type: cell-based, human; conditions: NCM460 vs RKO
Outline: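 Selectivity index is the IC50 in normal colon epithelial NCM460 cells divided by the IC50 in the colorectal cancer line. Both IC50s come from MTT viability assays: solvent-treated controls, formazan dissolved in DMSO, absorbance read-out, at least three independent replicates.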

Parkin [13] = assay: Western blot, Parkin expression in SW480 cells; type: cell-based, human; conditions: SW480, 8 μM vs control
Outline: as §3

PINK1 [14] = assay: Western blot, PINK1 expression in SW480 cells; type: cell-based, human; conditions: SW480, 8 μM vs control
Outline: as §3

PI3K [15] = assay: Western blot, PI3K expression in CT26 cells; type: cell-based, mouse; conditions: CT26, 8 μM
Outline: as §3

SHP-2 [16] = molecular target: T2, SHP-2 (Mus musculus, UniProt P35235); assay: Western blot, SHP-2 in mouse TME; type: cell-based; conditions: CT26 cocultured with RAW264.7
T2 sequence (P35235 1-593): T1 sequence (Q06124 1-593) with M450V, A550V, K590R
Outline: as §2

SHP-2 [17] = molecular target: T2, SHP-2; assay: Western blot, SHP-2 expression in CT26 cells; type: cell-based; conditions: CT26, 8 μM
Outline: as §3

SHP-2 [18] = molecular target: T1, SHP-2; assay: Western blot, SHP-2 expression in SW480 cells; type: cell-based; conditions: SW480, 8 μM
Outline: as §3

THP-1 cell line = assay: MTT cytotoxicity, THP-1 cell line; type: cell-based, human; conditions: 0 to 8 μM, all concentrations
Outline: as §4

p27 [19] = assay: Western blot, p27 expression in SW480 cells; type: cell-based, human; conditions: SW480, 8 μM vs control
Outline: as §3

PINK1 [20] = assay: Western blot, PINK1 expression in CT26 cells; type: cell-based, mouse; conditions: CT26, 8 μM vs control
Outline: as §3

Structure (SMILES): COc1cc(/C=C/C(=O)/C(=C\C2=CC=C[CH]2[Fe][CH]2C=CC=C2)C(=O)/C=C/c2ccc(OC)c(OC)c2)ccc1O (stereo not shown) [Compound 3b, Cyclopenta-2,4-dien-1-yl(2-((1E,4E)-5(3,4-dimethoxyphenyl)-2-((E)-3-(4-hydroxy-3-methoxyphenyl)acryloyl)-3-oxopenta-1,4-dien-1-yl)cyclopenta-2,4-dien-1-yl)iron]
- inhibition of SW480 cells compared with the CVB-D group (SW480 cell line): markedly superior
- proliferative capacity of CT26 cells compared to the control group (CT26 cell line; 10 μM): significant differences
- proliferative capacity of CT26 cells compared to the CVB-D group (CT26 cell line; 10 μM, CVB-D 12 μM): no significant difference

- IC50 (SW480 cell line; read-out: IC50 against SW480 cells, SW480 cells, MTT): 3710 nM
- CDK1 inhibition rate (CDK1 [4]): 20%
- effect on CCL and CXCL subfamilies (mRNA) [8]: able to inhibit
- mRNA levels of CCR chemokine receptors [8]: significantly reduced
- CDK1 inhibition rate (CDK1 [9]): 18%
- inhibition rate on SHP-2 target in human TME (SHP-2 [10]): 65%
- IC50 (CT26 cell line; read-out: IC50 against CT26 cells, CT26 cells, MTT): 1420 nM
- inhibition rate on SHP-2 target in mouse TME (SHP-2 [16]): 32%
- SHP-2 inhibition rate (SHP-2 [17]): 24%
- SHP-2 inhibition rate (SHP-2 [18]): 76%
Structure (SMILES): COc1ccc(/C=C/C(=O)C(=CC2=CC=C[CH]2[Fe][CH]2C=CC=C2)C(=O)/C=C/c2ccc(OC)c(OC)c2)cc1OC (stereo not shown) [Compound 3f, Cyclopenta-2,4-dien-1-yl(2-((E)-5(3,4-dimethoxyphenyl)-2-((E)-3-(3,4-dimethoxyphenyl)acryloyl)-3-oxopenta-1,4-dien-1-yl)cyclopenta-2,4-dien-1-yl)iron]
- inhibition of SW480 cells compared with the CVB-D group (SW480 cell line): markedly superior
- selectivity index (SI), IC50 normal cells / IC50 SW480 (SW480 cell line; NCM460 vs SW480): 250
- concentration of strongest (optimal) inhibition (SW480 cell line; SW480, tested 0-8 μM): 8 µM
- concentration at which significant inhibition begins (SW480 cell line; SW480, vs control): 4 µM
- expression levels of PI3K and Akt proteins in both coculture systems (PI3K and Akt proteins): reduced
- expression of p27 protein (p27 [1]): significantly increased
- PI3K expression inhibition rate (PI3K [2]): 46%
- USP toxicity classification to normal colon epithelial cells (NCM460 cell line; NCM460): low toxic/nontoxic
- viability of NCM460 cells (NCM460 cell line; at all concentrations (0, 5, 10, 20, 40, 80 μM)): above 87%
- Akt expression inhibition rate (Akt [3]): 48%
- Akt expression inhibition rate (Akt [5]): 50%
- Cyclin-D1 protein expression inhibition rate (Cyclin-D1 [6]): 19%
- expression levels of cytokines (TGF-β, IL-10, Arg-1) in the TME [7]: significantly reduced
- effect on Cyclin-D1 protein compared to SW480 (Cyclin-D1 [11]): stronger inhibitory effect
- cell viability of RAW264.7 cells (RAW264.7 cell line): ~100%
- expression of Parkin protein (Parkin [12]): significantly increased
- proliferative capacity of CT26 cells compared to the control group (CT26 cell line; 10 μM): significant differences
- optimal inhibitory concentration (CT26 cell line; CT26, tested 0-8 μM): 8 µM
- concentration at which an inhibitory effect is demonstrated (CT26 cell line; CT26, vs control): 3 µM
- selectivity index (SI), IC50 normal cells / IC50 CT26 (CT26 cell line; NCM460 vs CT26): 654
- selectivity index (SI), IC50 normal cells / IC50 RKO (RKO cell line): 162
- expression of Parkin protein (Parkin [13]): significantly up-regulated
- expression of PINK1 protein (PINK1 [14]): significantly up-regulated
- PI3K expression inhibition rate (PI3K [15]): 15%
- cell viability of THP-1 cells (THP-1 cell line): ~100%
- expression of p27 protein (p27 [19]): significantly increased
- expression of PINK1 protein (PINK1 [20]): significantly increased
